SENP6 inh = blocks the human protease SENP6; AID 2599; Recombinant SENP6 catalytic domain, aminoluciferin luminescence; hit rate 1.8% among 330,000; inhibition, % at 10 µM; Q9GZR1;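 active means inhibition above about 50% at the single tested dose, limit read from the data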
Target sequence (Q9GZR1 628-1112 limits assumed): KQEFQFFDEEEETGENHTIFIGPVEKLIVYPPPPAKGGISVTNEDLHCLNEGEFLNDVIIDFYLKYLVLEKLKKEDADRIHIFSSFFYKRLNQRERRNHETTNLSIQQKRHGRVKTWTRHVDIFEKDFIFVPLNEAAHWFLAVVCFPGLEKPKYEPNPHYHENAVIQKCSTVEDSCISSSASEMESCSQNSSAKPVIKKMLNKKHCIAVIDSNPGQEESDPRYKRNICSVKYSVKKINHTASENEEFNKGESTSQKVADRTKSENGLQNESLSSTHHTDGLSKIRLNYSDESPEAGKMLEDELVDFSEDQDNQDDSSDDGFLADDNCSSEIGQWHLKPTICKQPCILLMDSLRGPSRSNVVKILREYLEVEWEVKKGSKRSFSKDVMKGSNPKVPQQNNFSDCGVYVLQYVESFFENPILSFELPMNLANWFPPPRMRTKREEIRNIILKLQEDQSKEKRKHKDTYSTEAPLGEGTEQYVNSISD
SENP7 block = blocks the human protease SENP7; Q9BQF6; recombinant SENP7, Z-RLRGG-aminoluciferin luminescence, 40 min; inhibition, % at 5 µM; hit rate 1.5% among 330,000; AID 434973;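 active means inhibition above about 50% at the single test dose, limit read from the data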
SENP8 block-1 = SENP8 protease inhibition; hit rate 1.2% among 330,000; Q96LD8; purified SENP8, Z-RLRGG-aminoluciferin cleavage, luminescence; inhibition, % at 10 µM; AID 2540; in the data active means inhibition above about 50%
SENP8 block-2 = blocks human SENP8 cleavage of Nedd8 substrate. Q96LD8. recombinant SENP8, Nedd8 substrate fluorescence. inhibition, % at 20 µM. hit rate 0.64% among 360,000; in the data active means inhibition mostly above about 40%, no sharp cut-off; inactive means mostly below about 27%
HSP90 inh = HSP90 refolding inhibition in rabbit reticulocyte lysate; luciferase refolding luminescence, 3 h; inhibition, % at 5.6 µM; hit rate 0.91% among 290,000;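 active means inhibition above the screen-wide mean plus 3 SD, computed separately per campaign, cut at about 16% in these data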;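 further: inhibitors lower the luminescence because luciferase stays unfolded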
SENP1 inh = inhibitors of human SENP1 SUMO protease catalytic domain. AID 624204. Q9P0U3. hit rate 0.21% among 360,000. inhibition, % at 10 µM. recombinant SENP1 catalytic domain, CyPet-SUMO1-YPet FRET cleavage;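 active means inhibition at least 30% at 10 µM, raw YFP signal under a set limit, fluorescence ratio 0.5 to 1.5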
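Material – human SENP1 catalytic domain · Input – SENP1 enzyme, 20 pM final · Compound dosing – single concentration of 10 µM compound, 0.5% DMSO final · Timing – enzyme reaction for 50 min at room temperature, dark · Measured by – FRET fluorescence in CFP and YFP emission channels · Control set – no-enzyme wells low, DMSO-plus-enzyme wells high control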
SENP8 conf = human SENP8 inhibition, confirmed; shares compounds with SENP7 block; Recombinant SENP8, Z-RLRGG-aminoluciferin luminescence, 60 min; inhibition, % at 12.5 µM; hit rate 40% among 6,200; AID 488912;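 active means mean inhibition across replicates above about 50%, limit read from the data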
SENP6 conf = confirmation of human SENP6 protease inhibitors; shares compounds with SENP7 block; recombinant SENP6, Z-RLRGG-aminoluciferin luminescence; inhibition, % at 12.5 µM; hit rate 58% among 6,200
SENP7 conf = human SENP7 inhibition, confirmed; hit rate 69% among 6,200; shares compounds with SENP7 block; recombinant SENP7, Z-RLRGG-aminoluciferin luminescence, 40 min; inhibition, % at 12.5 µM
Casp3 SENP sel = caspase-3 inhibition (SENP selectivity assay); shares compounds with SENP7 block; purified caspase-3, Z-DEVD-aminoluciferin luminescence, 60 min; inhibition, % at 12.5 µM; hit rate 60% among 6,200; AID 488918;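 active means mean inhibition above about 50%, limit read from the data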
Luc interf = luminescence interference (SENP counter-screen); hit rate 39% among 6,200; inhibition, % at 12.5 µM; shares compounds with SENP7 block; Pre-incubated SENP8/Z-RLRGG-aminoluciferin, luciferase luminescence interference;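 active means mean inhibition above about 50% when retested at one dose, limit read from the data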
Of the large screens only hits and unclear results are named; the others gave an inactive call (follow-up assays come after a bar, where shown). In the library only some 2.9% were active in any assay of this set; here they are far more common.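 How the source made its calls, unless noted: active means mean inhibition above about 50% in the one-dose retest (limit read from the data); inactive means the rest.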

N#Cc1c(NC(=O)c2ccc(Br)o2)n(-c2ccccc2)c2nc3ccccc3nc12	SENP7 block 76.6, SENP8 block-1 92.6 | SENP8 conf inactive | SENP6 conf 90.4 | SENP7 conf 82.5 | Casp3 SENP sel inactive | Luc interf inactive
OCCn1nc(-c2ccccc2)cc1-c1ccccc1	none
COc1cc(/C=C(\C#N)c2nc3ccccc3o2)ccc1O	SENP6 inh 95, SENP7 block 80, SENP8 block-1 90 | SENP8 conf 94 | SENP6 conf 94 | SENP7 conf 99 | Casp3 SENP sel 86 | Luc interf inactive
O=C(O)c1cccc(C(=O)Cc2ccccc2)c1	SENP6 inh 74.6, SENP8 block-1 55.5 | SENP8 conf 62.6 | SENP6 conf 60.1 | SENP7 conf 87.7 | Casp3 SENP sel 91.5 | Luc interf 73.8
Cc1cc(C(C)(C)C)cc(C)c1COC(=O)CN1C(=O)NC2(CCCC2)C1=O	none (no result: HSP90 inh)
CCOC(=O)c1csc(-c2sccc2Br)n1	SENP6 inh 94, SENP7 block 98, SENP8 block-1 94 | SENP8 conf 96 | SENP6 conf 98 | SENP7 conf 102 | Casp3 SENP sel 97 | Luc interf 93
COc1ccc(Cl)cc1C(=O)NNC(=O)c1nn(C)c(=O)c2ccccc12	none (no result: HSP90 inh)
Cc1cc(Oc2cccc3c2S(=O)(=O)N(C2CCCC2)CC(COCc2ccccc2)O3)cc(C)c1C (stereo not drawn)	none (no result: SENP6 inh, SENP7 block, SENP8 block-1, HSP90 inh)
O=C(Nc1ccc2c(c1)OCO2)c1ccccc1	SENP6 inh 62, SENP7 block 55 | SENP8 conf inactive | SENP6 conf inactive | SENP7 conf 81 | Casp3 SENP sel 81 | Luc interf 61
O=C(Nc1cccnc1)c1ccc2ccccc2c1O	SENP6 inh 94, SENP7 block 88, SENP8 block-1 85 | SENP8 conf 93 | SENP6 conf 92 | SENP7 conf 100 | Casp3 SENP sel 93 | Luc interf 87
Cc1ccc(S(=O)(=O)NCC(=O)NCC(=O)N(C)Cc2ccc3ccccc3c2)cc1C	none
C[C@H](CO)N1C[C@H](C)[C@@H](CN(C)S(C)(=O)=O)OCc2cnnn2CCCC1=O	none (no result: SENP6 inh, SENP7 block, SENP8 block-1, HSP90 inh)
O=C(/C=C/c1ccc(Cl)cc1Cl)N1CCc2ccccc21	SENP6 inh 70, SENP7 block 92, SENP8 block-1 51 | SENP8 conf inactive | SENP6 conf inactive | SENP7 conf inactive | Casp3 SENP sel 64 | Luc interf inactive
CC(C)(C)C1CCC(C(=O)Nc2ccc(N3CCOCC3)cc2N2CCOCC2)CC1 (stereo not drawn)	none (no result: HSP90 inh)
CC(C)NC(=O)C1(C)CCCN1Cc1csc2ccccc12 (stereo not drawn)	none (no result: SENP6 inh, SENP7 block, SENP8 block-1, HSP90 inh)
Cc1cc(C)nc(N(C#N)Cc2ccccc2Cl)n1	none
COc1ccc(CCNC(=O)c2nnn(-c3ccccc3OC)c2N)cc1OC	none
COc1ccc(-n2c(NC(=O)c3ccc(Br)o3)c(C#N)c3nc4ccccc4nc32)cc1	none (no result: SENP6 inh, SENP7 block, SENP8 block-1, SENP8 block-2, SENP1 inh)
CC(C)Oc1ccc(NC(=O)Oc2ccccc2)cc1	SENP6 inh 88, SENP8 block-1 80 | SENP8 conf inactive | SENP6 conf 100 | SENP7 conf 103 | Casp3 SENP sel 98 | Luc interf 94
CS(=O)(=O)c1ccc2nc(NC(=O)c3cc4ccccc4o3)sc2c1	SENP6 inh 83, SENP7 block 54, SENP8 block-1 52 | SENP8 conf inactive | SENP6 conf inactive | SENP7 conf inactive | Casp3 SENP sel inactive | Luc interf inactive
Cc1ccc(C(=O)NC2CCN(S(=O)(=O)c3ccccc3F)CC2)cc1	none
CCOc1cc(C2NN=C(c3ccccc3)S2)ccc1OCc1ccccc1Cl (stereo not drawn)	SENP6 inh 66.3 | SENP8 conf 53.2 | SENP6 conf inactive | SENP7 conf 83.9 | Casp3 SENP sel 68.9 | Luc interf 58.5

Source: PubChem BioAssay (several laboratories)
